NR2E3 ag-1: NR2E3 (human) agonism. Q9Y5X4. GST-NR2E3/biotin-RetCOR TR-FRET, 1536-well. inhibition of corepressor binding, % at 4.78 µM. 320,000 tested, 0.12% active;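 active means percent inhibition above the cutoff of mean plus 3 SD of all tested compounds, set per screening campaign, cut at about 20% in these data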;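 further: 0% = DMSO wells and 100% = biotin wells as full block of FRET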
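Format: 1536-well format; test system: GST-NR2E3 and biotin-RetCOR proteins; read-out basis: percent inhibition of TR-FRET ratio; timing: 5 h incubation at 4 °C; detection: time-resolved FRET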
GASC-1 inh: inhibitors of human GASC-1 (JMJD2C) demethylase | Q9H3R0 | GST-JMJD2C(1-420) H3K9me3 demethylation, DELFIA europium | inhibition, % at 2.35 µM | 330,000 tested, 0.069% active | AID 2099;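 active means more than half of a compound's replicate wells show inhibition beyond 50%, single wells judged on their own value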;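 further: signal counts dimethyl H3K9 product captured on neutravidin plate; 0% = median of DMSO wells and 100% = 0.3 times that DMSO median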
Target sequence (Q9H3R0 1-420 limits assumed): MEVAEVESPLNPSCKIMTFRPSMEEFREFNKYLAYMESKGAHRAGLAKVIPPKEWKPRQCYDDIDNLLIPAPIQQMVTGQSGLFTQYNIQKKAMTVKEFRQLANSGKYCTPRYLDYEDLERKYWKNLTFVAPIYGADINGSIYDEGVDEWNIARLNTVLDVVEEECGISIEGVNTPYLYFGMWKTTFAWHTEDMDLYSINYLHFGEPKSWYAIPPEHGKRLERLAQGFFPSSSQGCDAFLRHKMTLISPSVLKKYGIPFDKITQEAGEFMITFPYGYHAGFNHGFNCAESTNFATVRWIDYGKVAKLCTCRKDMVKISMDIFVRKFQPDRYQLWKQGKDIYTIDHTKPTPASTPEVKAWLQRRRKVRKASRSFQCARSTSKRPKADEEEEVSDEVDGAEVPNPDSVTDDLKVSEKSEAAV
SMARCA2 act: activators of SMARCA2 function; AID 652017; 370,000 tested, 1% active; activation, % at 9.1 µM; MG213 cells, MMTV-luciferase reporter, dexamethasone, overnight; in the data active means activation above about 7.8%;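 further: 0% = vehicle wells and 100% = reference activator wells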
NR2E3 ag-2: agonists of human NR2E3 nuclear receptor | Q9Y5X4 | CHO-S Gal4-NCOR/VP16-NR2E3 two-hybrid, luciferase | inhibition of corepressor binding, % at 3.98 µM | 360,000 tested, 0.35% active;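 active means inhibition above the mean of all tested compounds plus 3 SD, cut at about 70% in these data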;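 further: 0% = DMSO with NR2E3 transfected cells and 100% = cells lacking NR2E3 construct; higher means lower luciferase signal from less NR2E3 corepressor binding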
DAX1 inh-1: blocks DAX1 repression of SF-1 activated StAR promoter. inhibition, % at 6.8 µM. 370,000 tested, 1.1% active. HEK293T StAR-luciferase reporter, SF-1/DAX-1 repression relief. AID 652010;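 active means inhibition above the mean over all tested compounds plus 3 SD, cut at about 3.6% in these data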;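 further: 0% = DAX-1 cells with DMSO and 100% = cells lacking DAX-1 with DMSO; higher inhibition means more luminescence from relief of DAX-1 repression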
DAX1 inh-2: inhibitors of human orphan nuclear receptor DAX1 (NR0B1); P51843; HEK293 Gal4-DAX1 luciferase reporter, luminescence; inhibition, % at 6.75 µM; 340,000 tested, 0.99% active;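 active means inhibition above the mean over all tested compounds plus 3 SD, cut at about 4.2% in these data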;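 further: 0% = DAX1-transfected cells with DMSO and 100% = empty-vector control cells with DMSO; inhibition shows as a rise in luminescence from relieved DAX1 repression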
Starred values were filed as active, the others as inactive; . = no result shown. The list is not random: actives were taken first. Their share in the collection is about 3.2%.

SMILES	NR2E3 ag-1	GASC-1 inh	SMARCA2 act	NR2E3 ag-2	DAX1 inh-1	DAX1 inh-2
CCC(=O)Nc1nnc(/C=C/c2ccccc2)s1	2	-2	2	-72	1	5.3*
CCCC(=O)Nc1cccc(-c2nc3cc(C)c(C)cc3o2)c1	-1	-2	4	-176	4.3*	1
Cc1ccc(NC(=O)c2ncn(CCCNCC3CCCCC3)n2)cc1C	.	.	-1	0	3.9*	0
Cc1sc2nc(COC(=O)CNC(=O)c3ccccc3Cl)[nH]c(=O)c2c1C	.	.	-2	.	1	.
CCN1CCN(C(=O)c2ccc(-c3nc4ccccc4s3)s2)CC1	-2	-1	5	-110	4.3*	2
Cc1cc(/C=C2\C(=N)N3N=CSC3=NC2=O)c(C)n1Cc1ccccc1	1	26	3	-21	2	5.4*
O=C(NN1C(=O)C2C(C1=O)C1C=CC2C12CC2)c1cccc(Cl)c1 (stereo not drawn)	-3	7	-4	-9	0	5.0*
Cn1nc(-c2ccc(Cl)cc2)c2cc(C(=O)NCCCN3CCOCC3)sc21	1	23	.	-28	.	3
O=C(NNC(=S)Nc1ccc(Br)cc1)c1ccccc1Br	.	1	1	-68	0	0
CCOC(=O)c1[nH]c2c(c1C)C(=O)CC(c1ccco1)C2 (stereo not drawn)	0	-1	-1	25	7.0*	-2
Cc1cc2ccccn2c1C(=O)c1ccncc1	4	69*	-1	-1	-1	0
Cc1ccc(S(=O)(=O)N2CCOC2CNC(=O)C(=O)NCCc2ccc(S(N)(=O)=O)cc2)cc1 (stereo not drawn)	-1	61*	-5	-4	0	-2
O=C(NCc1ccc2c(c1)OCO2)OCc1ccccc1	.	.	0	.	4.0*	.
COc1ccc(N=c2sc3ccccc3n2C)cc1	1	2	7	-150	4.5*	5.6*
CC(C)(C)c1ccc(OCC(=O)NCC(c2cccs2)N2CCOCC2)cc1 (stereo not drawn)	-3	156	-1	18	4.3*	-2
O=C(C=C1SCCS1)/C=C/c1ccco1	2	-17	8	-123	3.7*	0
O=C(Nc1cnc2ccccn2c1=O)c1ccc(F)cc1	2	-2	6	-59	1	3
COc1ccc(S[C@]2(C(=O)N3CCN(c4ncccn4)CC3)CC(=O)N(C(=O)/C=C/c3ccccc3)[C@@H]2c2ccc(OC)cc2)cc1	.	.	-6	.	1	.
CC(C)CN1C(=O)C[C@]2(C(=O)N(C)c3ccc(NC(=O)C(F)(F)F)cc32)C1c1ccccc1 (stereo partly drawn)	.	.	-1	.	0	.
CCn1c2ccccc2c2cc(Nc3cc(C)nc4ncnn34)ccc21	1	-2	-5	27	3.6*	-1
COc1ccc(-n2ncc3c(NC(C)C)ncnc32)cc1	4	6	2	-100	3	0
COC(=O)c1cccc(NC(=O)c2onc3c2CCCC3)c1	-1	8	1	-169	3.8*	1
Cc1cccc(C)c1NC(=O)CNC(=O)CCC(=O)N1CCOCC1	6	5	-2	-1	3.7*	-1
COc1ccc(NC(=O)Nc2ccc3nonc3c2)cc1	4	-20	3	-80	0	.
CCc1ccc(N(CC(=O)N2CCOCC2)S(C)(=O)=O)cc1	6	0	-1	0	0	6.7*
SMILES	NR2E3 ag-1	GASC-1 inh	SMARCA2 act	NR2E3 ag-2	DAX1 inh-1	DAX1 inh-2
O=C(N/N=C/c1ccc(O)c(Br)c1)c1cc2c(ccc3ccccc32)o1	.	4	-3	-5	1	0
COc1ccc(/C(O)=C2\C(=O)C(=O)N(CCN(C)C)C2c2cccc(OC)c2OC)cc1 (stereo not drawn)	2	2	9.6*	-24	-1	1
O=C(NC1CCCCC1)C1CCCN(S(=O)(=O)c2cnc[nH]2)C1 (stereo not drawn)	0	-9	-1	-26	0	5.0*
Cc1ccnc(NC(=O)CNC(=O)c2ccco2)c1	-1	-1	1	-52	3.8*	0
CCOC(=O)[C@]12CCCC3=C1N(CCC3)C(=O)[C@@H](CC(=O)NCc1cccc3ccccc13)C2	.	.	0	.	0	.
COC(=O)C1CN(Cc2ccccc2)CCS(=O)(=O)N1Cc1ccc(C(F)(F)F)cc1 (stereo not drawn)	.	.	-3	.	-2	.
CC1CCN(C(=O)COc2ncnc3ccccc23)CC1	-3	-13	0	3	1	1
COc1cc2c(c(OC)c1OC)-c1ccc(NCc3ccccc3)c(=O)cc1C(NC(C)=O)CC2 (stereo not drawn)	.	.	8	17	4.0*	0
COc1ccc(C)cc1NC(=O)C1CCN(S(=O)(=O)c2cccc3cccnc23)CC1	1	4	0	-15	-1	1
CC(C)Oc1ccc2c(=O)c(-c3ccccc3)coc2c1	-1	-19	0	-166	8.3*	1
Cc1cc2sc(NC(=O)c3ccco3)nc2cc1Cl	0	-1	5	-108	3	2
CC(C)c1c(O)cc(-c2ccncc2)n(-c2ccc(Cl)cc2)c1=O	2	-2	14*	6	1	0
Cc1ccc2oc(=O)c(/C=C(\O)c3cccs3)nc2c1	-5	14	5	-96	2	5.6*
CCCNC(=O)c1noc2c1CCc1cc(OC)ccc1-2	-2	2	5	-145	3.8*	3
O=C(Nc1ccc2[nH]c(=S)sc2c1)c1ccccc1	-2	1	0	-87	3.7*	1
Cc1ccc2c(c1)C1CS(=O)(=O)N(CC(C)C)CN1C2 (stereo not drawn)	.	.	3	.	0	.
O=S(=O)(Nc1ccc(-c2cn3ccccc3n2)cc1)c1ccccc1	-5	-5	-1	16	0	4.3*
CC(=O)OCC(=O)NCC1CCN(C(=O)C(=O)c2cc3ccccc3o2)CC1	.	.	-5	.	1	.
O=C(NC1CC1)c1ccc(-c2cnc3cccnn23)cc1	.	.	2	-79	4.4*	.
Cc1ccc(Cl)cc1NS(=O)(=O)c1ccc(-n2cccn2)cc1	-4	3	-4	46	1	0
CCc1ccc(OCc2nc(-c3ccccn3)no2)c(Br)c1	2	5	1	-147	7.1*	-1
CC(=NNC(=O)CSc1nnc(-c2ccccc2)n1-c1ccccc1)c1cccc([N+](=O)[O-])c1	.	.	0	.	-2	.
Cc1cc(C)c(C)c(S(=O)(=O)Nc2ccccc2C(=O)O)c1C	-3	6	-2	-19	0	4.9*
COc1ccccc1CC(=O)Nc1ccc(S(=O)(=O)N2CCOCC2)cc1	1	3	0	12	0	-1

Compound activity from PubChem BioAssay.
